An excerpt weighted towards active compounds, which were near 8.9% of everything screened.
Dynein cargo inh: inhibitors of GR-EGFP nuclear translocation, primary screen, dynein cargo transport inhibitor project, imaging, high-content, 3617.4 mouse cells; test concentration mostly 20 µM; stimulated with dexamethasone, 1 µM; stronger effect = lower value; z-score, hits read low; 220,000 compounds, 0.47% hits; AID 1381, 2008;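 active means plate z-score of nuclear minus cytoplasmic receptor signal below a set negative limit, without overly bright fluorescence or cell loss, cut at about -3.5 in these data, passing the limit was not always enough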;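 further: z-score of nuclear minus cytoplasmic ring GR-EGFP intensity difference per well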
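Buffer or medium: tet-free, stripped-serum medium; reagent: dexamethasone at 1.0 µM final, 30 min; incubation: 48 h induction, 1 h compound, 30 min dex at 37 °C; measured by: formaldehyde fixation, Hoechst nuclear stain, 10x automated fluorescence imaging; read-out: nuclear-to-cytoplasmic GR-EGFP distribution per well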
MT stabilize HCS: microtubule stabilizers in HeLa cells, primary screen, imaging, high-content imaging; HeLa tubulin immunostaining HCS, 24 h; share of cells brighter than vehicle mean+2SD; % tubulin-high responders, % at 10 µM; 200,000 compounds, 0.83% hits;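 active means plate Z-score above 3 for both tubulin-high and condensed-nucleus cell shares, with cell loss under 80%, at 10 µM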;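 further: anti alpha tubulin signal scored within the nucleus-defined area of each cell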
b-catenin transl: modulators of beta-catenin nuclear translocation, primary screen, imaging, HeLa cells, immunofluorescence, high-content; nuclear translocation activity, % at 5 µM; 190,000 compounds, 0.3% hits; AID 1665, 2009;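 active means nuclear translocation activity above 50% at 5 µM, with a well cell count of 50 or more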;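 further: per-cell ratio of nuclear to cytoplasmic median beta-catenin stain intensity; plate controls were DMSO negative control for no effect and GSK-3 inhibitor IX positive control for full effect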
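Test system: human HeLa cells, native beta-catenin. Compound dosing: 5 µM primary single dose, 0.1% DMSO, 0.02–20 µM confirmation series. Incubation: compound exposure 24 h at 37°C. Detection: beta-catenin immunostaining with DAPI counterstain, 20x imaging, 6 fields/well. Read-out basis: Nuclear/cytoplasmic beta-catenin signal ratio, % activation.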
HSV replic up: enhancers of HSV replication in host cells, fold increase, host cell viability; HSV replication augmentation in cells; maximum fold increase; 220,000 compounds, 0.005% hits; in the data active means maximum fold increase above about 1.5; tested in PC3 cells
L major viab: Leishmania major promastigote growth inhibition, primary screen; Leishmania major promastigotes, resazurin fluorescence viability; inhibition, % at 10 µM; 200,000 compounds, 9% hits; in the data active means inhibition above about 50%;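 further: promastigotes grown with compound for 44 hours at 28 °C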
Starred values were filed as active, the others as inactive.

For CCOC(=O)c1c(C)n(C)c2ccc(OCC(O)CN3CCC(C)CC3)cc12 (stereo unspecified) the results were Dynein cargo inh -0.67, MT stabilize HCS 4, HSV replic up inactive and L major viab 44.
CCOc1cccc(CNCCNC(=O)c2nonc2N)c1 was read as Dynein cargo inh -1.1, MT stabilize HCS 2, b-catenin transl 5, HSV replic up inactive and L major viab -9.
Screening Cc1ccc(S(=O)(=O)N2CCN(C(=O)CN3CCc4ccccc4C3)CC2)cc1 returned Dynein cargo inh 0.74, MT stabilize HCS 4, b-catenin transl -2, HSV replic up inactive and L major viab 88*.
`Cc1nc2cc(NC(=O)C3COc4ccccc4O3)ccc2s1` (stereo unspecified) gave Dynein cargo inh 2.3, MT stabilize HCS 1, b-catenin transl 3, HSV replic up inactive and L major viab 0.
`COc1ccc2nc(NC3=NC(c4ccccc4)CC(=O)N3)nc(C)c2c1` (stereo unspecified) gave Dynein cargo inh 0.3, MT stabilize HCS 2, b-catenin transl 0, HSV replic up inactive and L major viab 94*.
c1ccc(-c2ccc(OCCCNC3CCCC3)cc2)cc1 was read as Dynein cargo inh 0.43, MT stabilize HCS 1, b-catenin transl 0, HSV replic up inactive and L major viab 100*.
Screening Cc1ccc(C(c2nnnn2CC2CCCO2)N2CCN(C(=O)c3ccco3)CC2)cc1 (stereo unspecified) returned Dynein cargo inh 0.12, MT stabilize HCS 11, HSV replic up inactive and L major viab 28.
`CC1CC1C(=O)OCc1cc(=O)n2cc(Br)ccc2n1` (stereo unspecified) gave Dynein cargo inh -0.5, MT stabilize HCS 4, b-catenin transl -8, HSV replic up inactive and L major viab -3.
COc1ccc(C2C=C(c3ccc(Br)s3)Nc3ncnn32)cc1OC (stereo unspecified) was read as Dynein cargo inh -0.08, MT stabilize HCS 29*, b-catenin transl 58*, HSV replic up inconclusive and L major viab -6.
`CCOC(=O)C(NC(=O)c1ccccc1Cl)(Nc1sc2c(c1C(N)=O)CCC2)C(F)(F)F` (stereo unspecified) gave Dynein cargo inh -1.4, MT stabilize HCS 3, b-catenin transl -1, HSV replic up inactive and L major viab 1.
CCCCCn1c2c(c(=N)c3ccccc31)CCC2 was read as Dynein cargo inh -0.83, b-catenin transl 1 and HSV replic up inactive.
For c1csc(C2Nc3ccccc3-c3nc4ccccc4n32)c1 (stereo unspecified) the results were Dynein cargo inh -0.1, MT stabilize HCS 3, b-catenin transl 0, HSV replic up inactive and L major viab 26.
Screening CCOc1ccc(-n2c(-c3ccc(Br)cc3)c[n+]3c2CCCCC3)cc1 returned Dynein cargo inh -0.58, MT stabilize HCS 3, b-catenin transl 0, HSV replic up inactive and L major viab 101*.
`CCN1CCN(C(=O)c2ccc(Sc3ccccc3Cl)c([N+](=O)[O-])c2)CC1` gave Dynein cargo inh -0.32, MT stabilize HCS 2, b-catenin transl -1, HSV replic up inactive and L major viab 89*.
Screening Cc1ccc(/C=C/C(=O)Nc2sc(C)c(C)c2C(=O)OC(C)C)o1 returned Dynein cargo inh -0.32, MT stabilize HCS 2, b-catenin transl -2, HSV replic up inactive and L major viab 51*.
For COCCNC(=O)CSc1nccn1Cc1ccc2c(c1)OCO2 the results were Dynein cargo inh -0.032, MT stabilize HCS 4, b-catenin transl -7, HSV replic up inactive and L major viab -7.
For COc1ccc2nc(Nc3nc(CSc4nc5ccccc5[nH]4)cc(=O)[nH]3)nc(C)c2c1 the results were Dynein cargo inh -0.71, MT stabilize HCS 7, b-catenin transl 16, HSV replic up inactive and L major viab 100*.
`O=C(Nc1nnc(-c2ccc(Cl)cc2)o1)C1=COCCO1` gave Dynein cargo inh 2.1, MT stabilize HCS 2, b-catenin transl -3, HSV replic up inactive and L major viab 54*.
O=C(Cc1cccs1)Nc1nc(-c2ccccc2)cs1 was read as Dynein cargo inh -0.55, MT stabilize HCS 3, HSV replic up inactive and L major viab 12.
Cc1ccc(CNC(=O)Cc2ccc(-c3ccccc3)cc2)cc1 was read as Dynein cargo inh 1.2, MT stabilize HCS 16, HSV replic up inactive and L major viab 2.
Screening Cc1cc(C)cc(N2C(=O)C3CC=CCC3C2=O)c1 (stereo unspecified) returned Dynein cargo inh 0.49, MT stabilize HCS 3, HSV replic up inactive and L major viab -2.
For Oc1ccc(Br)cc1-c1nc2cnccn2c1NC1CCCCC1 the results were Dynein cargo inh -0.73, MT stabilize HCS 2, b-catenin transl 2, HSV replic up inactive and L major viab 85*.
For O=C(c1ccc([N+](=O)[O-])o1)N1CCOCC1 the results were Dynein cargo inh -1, MT stabilize HCS 2, b-catenin transl -1, HSV replic up inactive and L major viab 47.
Screening CCc1ccc(C(=O)N2CCC(c3nc4ccccc4s3)CC2)cc1 returned Dynein cargo inh -0.61, MT stabilize HCS 3, b-catenin transl 0, HSV replic up inactive and L major viab 87*.
c1ccc(-n2cnc3cc(NCc4ccncc4)ccc32)cc1 was read as Dynein cargo inh -0.5, MT stabilize HCS 4, b-catenin transl 2, HSV replic up inactive and L major viab 3.
For CC(C)Cn1c(=O)c(C(=O)N/N=C/c2cccc(F)c2)c(O)c2ccccc21 the results were Dynein cargo inh 0.76, MT stabilize HCS 4, b-catenin transl -1, HSV replic up inactive and L major viab 70*.
CCOC(=O)N1CCN(CCC(=O)Nc2cccc(Br)c2)CC1 was read as Dynein cargo inh 0.46, MT stabilize HCS 5, b-catenin transl -1, HSV replic up inactive and L major viab 89*.
`COc1ccc(NC(=O)CN(C)CC(=O)Nc2ccccc2SC)cc1Cl` gave Dynein cargo inh 4, MT stabilize HCS 2, b-catenin transl -2, HSV replic up inactive and L major viab 7.
`Cc1cc(O)c(/C=N/Nc2ccccc2)c(=O)o1` gave Dynein cargo inh -0.37, MT stabilize HCS 2, b-catenin transl 5, HSV replic up inactive and L major viab 76*.
COc1ccc(CCNC(=O)c2cc(-c3ccncc3)nc3c(Cl)cccc23)cc1OC was read as Dynein cargo inh -0.4, MT stabilize HCS 4, b-catenin transl 1, HSV replic up inactive and L major viab 51*.

From PubChem
